pKd: −log10 of the molar value. Where two headings read alike, the source gives them in different places.
Experiments:
SadX [1] = test: Steady state kinetic analysis of SadX with varying concentrations of 1a; format: biochemical
SadX [2] = format: biochemical; conditions: for Km: KM for salt; for Km / kcat: hydroxylation of 1a (1 mM) to give 1b by 0.5 μM SadX, varying [salt]; for Kinetic behaviour of 1b formation as a function of salt concentration: saturating 1a (1 mM), SadX
Fe(II) center in SadX = test: UV-vis titration of anion binding; conditions: SadX-His/Fe(II)/αKG, 100 mM HEPES pH 7.5
Outline: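 Anaerobic (N₂ glovebox, degassed buffer): SadX-His (0.51 mM, 0.5 μmol) plus FeSO₄ (0.375 μmol) in 100 mM HEPES pH 7.5, 23 °C, quartz cuvette. αKG (5 μmol) added, then anion salt (10–200 mM stocks). Spectra 350–800 nm, dilution-corrected. Difference spectra taken versus initial SadX-His/Fe(II) and zeroed at 800 nm. λmax absorbances fitted to single-site saturation binding for KD.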

SadX [3] = test: SadX activity assay: conversion of 1a in the presence of salts; format: biochemical; conditions: 10 μM SadX, 1 mM 1a, 50 mM salt, overnight, room temperature

| Molecule | Fold improved kcat/KM relative to that in the absence of salt (SadX [1]; SadX, hydroxylation of 1a) [fold] | Km (SadX [2]) [mM] | kcat (SadX [2]) [min⁻¹] | pKd (Fe(II) center in SadX; Blue-shifted Absorbance) | pKd (Fe(II) center in SadX; Red-shifted Absorbance) | Kinetic behaviour of 1b formation as a function of salt concentration (SadX [2]) | Conversion of 1a (to 1b) (SadX [3]) | Fold by which hydroxylation kcat/KM exceeds WT SadA (SadX [1]; SadX, hydroxylation of 1a) [fold] | kcat (SadX [1]; azidation of 1a by SadX to give 1eN3, varying [1a]) |
| --- | --- | --- | --- | --- | --- | --- | --- | --- | --- |
| [Cs+].[F-] [CsF] | 16 | 12 | 21.4 | 3.34 | 3.35 |  |  |  |  |
| F[P-](F)(F)(F)(F)F.[NH4+] [NH4PF6] |  |  |  |  |  | does not follow Michaelis Menten kinetics | trace conversion |  |  |
| [Cl-].[Na+] [NaCl] |  | 4.16 | 11.8 | 3.22 | 3.31 | exhibit saturation kinetics |  |  |  |
| [N-]=[N+]=[N-].[Na+] [NaN3] |  | 0.014 | 57.2 | 2.58 | 3.22 | exhibit saturation kinetics |  | 12 | 8.72 10^−3 s^−1 |
| O=C[O-].[Na+] [NaOC(O)H] |  | 0.45 | 7.35 | 3.28 | 3.33 |  |  |  |  |
| CC(=O)O [acetate] |  |  |  |  |  |  | low conversion |  |  |
| N#C[O-].[Na+] [cyanate] |  |  |  |  |  |  | high conversion |  |  |
| bromide |  |  |  |  |  |  | significantly lower conversion |  |  |

Source: publication PMC9789792 (Inorganic chemistry, 2022)
